TAAR1 antag: human TAAR1 antagonists, primary screen, Fluo-8 calcium fluorescence, CHO RD-HGA16 cells. Trace amine-associated receptor 1 (Homo sapiens), Q96RJ0. antagonist. inhibition, % at 3 µM. 360,000 tested, 1.5% active;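 active means inhibition above a per-plate cutoff, the mean inhibition of test compounds on that plate plus 3 SD, cut at about 49% in these data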
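Assay system: CHO-derived RD-HGA16 cells stably expressing human TAAR1 plus Gα16. Timing: 140 s kinetic read after compound, 140 s after agonist. Technique: kinetic Fluo-8 calcium fluorescence measurement. Measure: % inhibition of agonist calcium response.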
OX1R antag-1: antagonists of human orexin 1 receptor (OX1R) | Orexin/Hypocretin receptor type 1 (Homo sapiens), O43613 | OX1R-expressing cells, FRET antagonist read-out | inhibition, % at 6.6 µM | 330,000 tested, 1.8% active | AID 485270, 2010; in the data active means inhibition mostly above about 38%, no sharp cut-off; inactive means mostly below about 40%
GPR7 antagonist: GPR7 receptor antagonists, primary screen, cell-based, fluorescence, single concentration; AID 1861, 2009; inhibition, % at 4.4 µM; GPR7-expressing cells, fluorescence antagonist assay; 290,000 tested, 1.1% active; in the data active means inhibition above about 16%, passing the limit was not always enough;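 further: cells stimulated with the agonist NPW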
Target sequence (P48145 whole entry, looked up): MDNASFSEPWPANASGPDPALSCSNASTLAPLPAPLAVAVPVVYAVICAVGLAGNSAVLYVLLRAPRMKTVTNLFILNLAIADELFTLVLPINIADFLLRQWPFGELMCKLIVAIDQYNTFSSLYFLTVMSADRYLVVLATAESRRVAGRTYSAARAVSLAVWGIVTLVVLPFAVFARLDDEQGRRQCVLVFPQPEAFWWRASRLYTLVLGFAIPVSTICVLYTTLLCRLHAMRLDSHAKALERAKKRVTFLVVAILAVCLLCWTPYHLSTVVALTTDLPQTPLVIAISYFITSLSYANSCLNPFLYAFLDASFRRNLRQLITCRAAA
TAAR1 agonist: human TAAR1 agonists, primary screen, Fluo-8 calcium fluorescence, CHO RD-HGA16 cells. vehicle wells 0%, saturating PEA agonist 100%. activation, % at 3 µM. 360,000 tested, 0.99% active;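 active means activation above the mean activation of all test compounds in the run plus 3 SD, cut at about 38% in these data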
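test system = CHO RD-HGA16 cells carrying human TAAR1 plus Gα16 | schedule = 17-24 h seeding, 75 min 37 °C dye, 30 min RT | compound dosing = 3 µM single concentration | control set = DMSO and PEA EC100 | replicates = n 1 | signal = Fluo-8 fluorescence, 5 s baseline then 140 s kinetic read | measure = percent activation vs PEA EC100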
CHO parental Ca: ATP-evoked calcium signal inhibitors, parental CHO, primary screen, counter-screen for OX1R antagonist project, cell-based, fluorescence, Fluo-8 calcium dye | AID 463079, 2010 | 330,000 tested, 0.63% active | parental CHO-K1, ATP-induced calcium, Fluo-8 fluorescence | inhibition, % at 5.6 µM;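 active means inhibition above that plate's mean sample inhibition plus 3 SD, cut at about 26% in these data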
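Assay system: parental CHO cells; Read-out basis: percent inhibition of ATP-evoked calcium rise, normalized to controls; Benchmarks: ATP and no-ATP DMSO wells; Compound dosing: single nominal dose of 5.6 µM per compound; Signal: Fluo-8 calcium dye fluorescence; Also added: ATP as calcium-mobilizing challenge; Repeats: singlicate.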
OX1R antag-2: OX1R (HCRTR1) antagonists, primary screen, fluorescence, CHO/OX1R cells, Fluo-8 calcium, orexin A; Orexin/Hypocretin receptor type 1 (Homo sapiens), O43613; Fluo-8 calcium fluorescence; inhibition, % at 5 µM; 330,000 tested, 0.43% active; AID 434989, 2010;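 active means inhibition above its plate's threshold, mean inhibition of all tested compounds on the plate plus 3 SD, cut at about 37% in these data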
Large screens that a line does not name were inactive. Compounds with a hit are over-represented: about 4.5% of the library has one in this group of screens.

c1ccc(OCCOCCN2CCOCC2)cc1	none
Nc1nc(SCC(=O)Nc2ccc([N+](=O)[O-])cc2)[nH]c(=O)c1NC(=O)c1ccc(Br)cc1	none
CCn1c2ccccc2c2cc(NC(=O)c3ccc(Br)o3)ccc21	OX1R antag-1 85.4, OX1R antag-2 47.9
Cc1ccc2ncc(S(=O)(=O)c3ccccc3)c(N3CCCCC3C)c2c1 (centres undefined)	CHO parental Ca 44
Cn1nc(CC(=O)NCc2ccc(C(F)(F)F)cc2)c2ccccc2c1=O	TAAR1 antag 52
CN(CC(=O)Nc1cccc(S(=O)(=O)N(C)C)c1)Cc1ccccc1	none
Cc1cc(NC(=O)COC(=O)c2ccccc2Cl)no1	none (no result: GPR7 antagonist)
CSC1=C(C#N)C2(CCCC2)C(C#N)=C(N)N1	none (no result: TAAR1 antag, TAAR1 agonist)
COc1ccccc1NC(=O)CSc1nc2ccccc2c(=O)n1C	OX1R antag-1 48, CHO parental Ca 50
O=C(Cc1ccc(Cl)cc1)Nc1nc2ccccc2[nH]1	TAAR1 agonist 39
CNCc1cc(Br)c(OCC(=O)Nc2ccccc2OC)c(OC)c1	none
Cn1c(-c2ccc([N+](=O)[O-])cc2)nc2ccccc21	OX1R antag-1 51.5
COc1ccc(NC(=O)Cn2nnc(-c3ccccc3NS(=O)(=O)c3ccccc3)n2)cc1	CHO parental Ca 43 (no result: TAAR1 antag, TAAR1 agonist)
O=C(COC(=O)C1CC1)NCCc1ccc(Cl)cc1	none (no result: OX1R antag-1, GPR7 antagonist, CHO parental Ca, OX1R antag-2)
COc1ccc(-c2n[nH]c(C)c2-c2ccc(Cl)cc2)c(O)c1OC	TAAR1 antag 54
Cc1ccc(C)c(OCCCNCc2ccccc2)c1	none
CCCn1c(/C=C/c2ccccc2)nc2ccccc21	none
Cc1cccc(Cn2cc(SCC(=O)Nc3nccs3)c3ccccc32)c1	OX1R antag-1 34
Cn1c(Cl)nc2ccccc21	none
CC(O)(c1ccncc1)c1nc(-c2cccc(C(F)(F)F)c2)cs1 (centres undefined)	none (no result: OX1R antag-1, GPR7 antagonist, CHO parental Ca, OX1R antag-2)
COC(=O)[C@@]12CCCCN1[C@H](c1ccc(-c3ccc(F)cc3)c(OC)c1)[C@@H]1C(=O)N(C)C(=O)[C@@H]12	none (no result: GPR7 antagonist)
COc1cc(-c2nc3ccccn3c2NCc2ccccc2)ccc1SC1CCCCC1	CHO parental Ca 61.8 (no result: TAAR1 antag, GPR7 antagonist, TAAR1 agonist)
COc1ccc(CCNC(=O)C(=O)NCC2OCCCN2S(=O)(=O)c2cc(C)ccc2C)cc1 (centres undefined)	none
CCOC(=O)Cn1c(=O)oc2cc(S(=O)(=O)NCCc3ccc(C)cc3)ccc21	none
COc1ccc(OC)c(S(=O)(=O)N2CCN(c3c(C)cccc3C)CC2)c1	CHO parental Ca 26
COc1ccc(S(=O)(=O)N2CCCC2CNC(=O)C(=O)NCc2ccccc2)cc1 (centres undefined)	none (no result: GPR7 antagonist)
Fc1cccc2sc(Nc3nnc(-c4ccco4)o3)nc12	CHO parental Ca 41.2
CCOc1ncccc1C(=O)Nc1cccc(-c2nc3cccnc3s2)c1	OX1R antag-1 68
COc1ccc(CCCNC(=O)C2Cc3c(-c4ccc(NC(C)=O)cc4)ccnc3O2)cc1 (centres undefined)	none (no result: OX1R antag-1, GPR7 antagonist, CHO parental Ca, OX1R antag-2)
CCCCn1c(N)c(N(CCC(C)C)C(=O)COC(=O)c2ccc([N+](=O)[O-])s2)c(=O)[nH]c1=O	OX1R antag-1 35 (no result: GPR7 antagonist)
O=C(N/C=C\n1cnc2cc(C(F)(F)F)ccc21)c1ccc([N+](=O)[O-])cc1	none
CC(C)CC(c1nnnn1Cc1cccs1)N1CCN(c2nc3ccccc3s2)CC1 (centres undefined)	none
c1ccc(-c2nc(-n3nc4ccccc4n3)nc3ccccc23)cc1	TAAR1 antag 65
COc1ccc(C)cc1NC(=O)C1CCCN1S(=O)(=O)c1ccccc1F (centres undefined)	OX1R antag-1 52 (no result: GPR7 antagonist)
COc1ccc(OC)c(NC(=O)c2cccc(NC(=O)c3ccccc3)c2)c1	OX1R antag-1 54.2
Cc1ccc(S(=O)(=O)N(CC(=O)N2CCCCC2)c2cccc(C)c2)cc1	none

From PubChem BioAssay
